Experiments:
[1] = biological target: T1, Broad substrate specificity ATP-binding cassette transporter ABCG2 (Homo sapiens, UniProt Q9UNQ0); assay: Inhibition of human ABCG2 expressed in MDCK2 cells co-expressing GFP preincubated for 30 mins followed by Hoechst 33342 addition and measured every 60 sec for 120 mins by fluorescence assay; format: cell-based, MDCK-II
T1 sequence (Q9UNQ0 whole entry): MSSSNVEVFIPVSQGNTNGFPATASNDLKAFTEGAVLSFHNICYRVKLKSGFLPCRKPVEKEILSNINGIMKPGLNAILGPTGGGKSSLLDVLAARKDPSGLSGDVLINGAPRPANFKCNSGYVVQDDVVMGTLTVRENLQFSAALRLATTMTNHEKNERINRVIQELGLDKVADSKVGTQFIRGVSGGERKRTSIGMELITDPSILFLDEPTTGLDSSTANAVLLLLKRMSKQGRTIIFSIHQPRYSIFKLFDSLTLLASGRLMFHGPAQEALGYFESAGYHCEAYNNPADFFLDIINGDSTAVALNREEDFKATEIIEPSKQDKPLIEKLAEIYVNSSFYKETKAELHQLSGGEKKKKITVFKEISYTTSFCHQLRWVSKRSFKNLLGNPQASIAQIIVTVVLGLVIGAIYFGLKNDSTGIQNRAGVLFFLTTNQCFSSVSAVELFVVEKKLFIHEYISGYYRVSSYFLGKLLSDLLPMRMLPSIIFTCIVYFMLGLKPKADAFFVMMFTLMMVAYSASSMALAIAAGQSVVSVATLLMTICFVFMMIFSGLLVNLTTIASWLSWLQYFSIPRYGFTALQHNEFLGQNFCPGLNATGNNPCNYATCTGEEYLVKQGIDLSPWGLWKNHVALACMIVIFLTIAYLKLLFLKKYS
Outline: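 MDCK II cells transfected with human ABCG2 cDNA C-terminally fused to GFP. Hoechst 33342 added at 1 µM final. Fluorescence (ex 355, em 460 nm) read every 60 s for 120 min. Steady-state means vs log concentration fitted by 3- or 4-parameter logistic to give IC50.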

ABCG2 [2] = biological target: T2, ABCG2 (Homo sapiens, UniProt Q9UNQ0); assay: Inhibition of human ABCG2 expressed in MDCK2 cells co-expressing GFP preincubated for 30 mins followed by Hoechst 33342 addition and measured every 60 sec for 120 mins by fluorescence assay relative to control; format: cell-based, MDCK-II; settings: probe Hoechst 33342, read-out: Imax
T2 sequence (Q9UNQ0 whole entry): T1 sequence (Q9UNQ0 whole entry)
Outline: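 MDCK II cells transfected with human ABCG2 cDNA C-terminally fused to GFP. Steady-state means vs log concentration fitted by 3- or 4-parameter logistic to give IC50.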

[3] = biological target: T1, Broad substrate specificity ATP-binding cassette transporter ABCG2; assay: Inhibition of human ABCG2 expressed in MDCK2 cells co-expressing GFP preincubated for 15 mins followed by pheophorbideA addition and measured after 2 hrs by flow cytometric analysis; format: cell-based, MDCK-II
Outline: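 Pheophorbide A added to 0.5 µM final and incubated 2 h. Read by flow cytometry (ex 488, em 695/50 nm); GFP expression checked at 525/30 nm. IC50 from 3- or 4-parameter logistic fit.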

ABCG2 [4] = biological target: T2, ABCG2; assay: Inhibition of human ABCG2 expressed in MDCK2 cells co-expressing GFP preincubated for 15 mins followed by pheophorbideA addition and measured after 2 hrs by flow cytometric analysis relative to control; format: cell-based, MDCK-II; settings: probe pheophorbide A, read-out: Imax
[5] = biological target: T3, ATP-dependent translocase ABCB1 (Homo sapiens, UniProt P08183); assay: Inhibition of human ABCB1 expressed in A2780/ADR cells preincubated for 30 mins followed by calcein AM addition and measured every 60 secs for 60 mins by fluorescence assay; format: cell-based
Outline: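 ABCB1 in A2780/ADR cells (kept resistant by one passage in 1 µM doxorubicin every 10 passages). 30,000 cells per well in Krebs-HEPES buffer, preincubated 30 min at 37 °C with inhibitor. Calcein AM added from a 3.125 µM solution. Fluorescence (ex 485, em 520 nm) read every 60 s for 60 min. Initial linear slopes vs log concentration fitted to give IC50.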

[6] = biological target: T3, ATP-dependent translocase ABCB1; assay: Inhibition of human ABCB1-mediated multidrug resistance in human A2780/ADR cells assessed as potentiation of doxorubicin-induced cytotoxicity by measuring half maximal reversal concentration after 72 hrs by MTT assay; format: cell-based
[7] = Growth inhibition of MDCK2 cells over expressing human ABCG2 after 72 hrs by MTT assay; format: ADME, cell-based, Canis lupus familiaris, MDCK-II; settings: dog, MDCK2 cells overexpressing human ABCG2
Outline: (§1)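 MTT viability assay. Compound dilutions in culture medium (3.2 to 1000 µM as prepared). About 2,000 cells per well, 72 h at 37 °C, 5% CO2. Culture medium set as 100% and 10% DMSO as 0% viability. MTT added for 1 h, formazan dissolved in DMSO, absorbance read at 570 nm with 690 nm background. GI50 from nonlinear regression of absorbance vs log concentration; at least three independent experiments, duplicates, mean ± SEM.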

[8] = Growth inhibition of MDCK2 cells after 72 hrs by MTT assay; format: cell-based, Canis lupus familiaris, MDCK-II; settings: dog; outline: as §1
ABCG2 [9] = assay: Therapeutic ratio of GI50 for Growth inhibition of MDCK2 cells over expressing human ABCG2 to IC50 for inhibition of human ABCG2 expressed in MDCK2 cells co-expressing GFP preincubated for 30 mins followed by Hoechst 33342 addition and measured every 60 sec for 120 mins by fluorescence assay; format: toxicity, cell-based; settings: dog, MDCK2 cells overexpressing human ABCG2, probe Hoechst 33342; read-out: TI
ABCG2 [10] = assay: Therapeutic ratio of GI50 for Growth inhibition of MDCK2 cells over expressing human ABCG2 to IC50 for inhibition of human ABCG2 expressed in MDCK2 cells co-expressing GFP preincubated for 15 mins followed by pheophorbideA addition and measured after 2 hrs by flow cytometric analysis; format: toxicity, cell-based; settings: dog, MDCK2 cells overexpressing human ABCG2, probe pheophorbide A; read-out: TI
[11] = biological target: Multidrug resistance-associated protein 1 (Homo sapiens, UniProt P33527); assay: Inhibition of human ABCC1-mediated multidrug resistance in MDCK2 cells assessed as potentiation of doxorubicin-induced cytotoxicity by measuring half maximal reversal concentration after 72 hrs by MTT assay; format: cell-based; settings: mdck-ii
MDCK-II [12] = assay: Cytotoxicity against MDCK2 cells over expressing human ABCG2 at 10 uM assessed as reduction in cell viability after 72 hrs by MTT assay; format: ADME, cell-based, Canis lupus familiaris; settings: dog
Outline: (§2)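 Single-concentration screen at 10 µM in MDCK II BCRP and parental MDCK II cells. MTT assay, 72 h at 37 °C, 5% CO2. Viability referenced to culture medium (100%) and 10% DMSO (0%). Mean ± SEM of at least three independent experiments with duplicates.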

MDCK-II [13] = assay: Cytotoxicity against MDCK2 cells assessed as reduction in cell viability at 10 uM after 72 hrs by MTT assay; format: cell-based, Canis lupus familiaris; settings: dog; outline: as §2

Chain of Multidrug resistance-associated protein 1 (P33527 whole entry): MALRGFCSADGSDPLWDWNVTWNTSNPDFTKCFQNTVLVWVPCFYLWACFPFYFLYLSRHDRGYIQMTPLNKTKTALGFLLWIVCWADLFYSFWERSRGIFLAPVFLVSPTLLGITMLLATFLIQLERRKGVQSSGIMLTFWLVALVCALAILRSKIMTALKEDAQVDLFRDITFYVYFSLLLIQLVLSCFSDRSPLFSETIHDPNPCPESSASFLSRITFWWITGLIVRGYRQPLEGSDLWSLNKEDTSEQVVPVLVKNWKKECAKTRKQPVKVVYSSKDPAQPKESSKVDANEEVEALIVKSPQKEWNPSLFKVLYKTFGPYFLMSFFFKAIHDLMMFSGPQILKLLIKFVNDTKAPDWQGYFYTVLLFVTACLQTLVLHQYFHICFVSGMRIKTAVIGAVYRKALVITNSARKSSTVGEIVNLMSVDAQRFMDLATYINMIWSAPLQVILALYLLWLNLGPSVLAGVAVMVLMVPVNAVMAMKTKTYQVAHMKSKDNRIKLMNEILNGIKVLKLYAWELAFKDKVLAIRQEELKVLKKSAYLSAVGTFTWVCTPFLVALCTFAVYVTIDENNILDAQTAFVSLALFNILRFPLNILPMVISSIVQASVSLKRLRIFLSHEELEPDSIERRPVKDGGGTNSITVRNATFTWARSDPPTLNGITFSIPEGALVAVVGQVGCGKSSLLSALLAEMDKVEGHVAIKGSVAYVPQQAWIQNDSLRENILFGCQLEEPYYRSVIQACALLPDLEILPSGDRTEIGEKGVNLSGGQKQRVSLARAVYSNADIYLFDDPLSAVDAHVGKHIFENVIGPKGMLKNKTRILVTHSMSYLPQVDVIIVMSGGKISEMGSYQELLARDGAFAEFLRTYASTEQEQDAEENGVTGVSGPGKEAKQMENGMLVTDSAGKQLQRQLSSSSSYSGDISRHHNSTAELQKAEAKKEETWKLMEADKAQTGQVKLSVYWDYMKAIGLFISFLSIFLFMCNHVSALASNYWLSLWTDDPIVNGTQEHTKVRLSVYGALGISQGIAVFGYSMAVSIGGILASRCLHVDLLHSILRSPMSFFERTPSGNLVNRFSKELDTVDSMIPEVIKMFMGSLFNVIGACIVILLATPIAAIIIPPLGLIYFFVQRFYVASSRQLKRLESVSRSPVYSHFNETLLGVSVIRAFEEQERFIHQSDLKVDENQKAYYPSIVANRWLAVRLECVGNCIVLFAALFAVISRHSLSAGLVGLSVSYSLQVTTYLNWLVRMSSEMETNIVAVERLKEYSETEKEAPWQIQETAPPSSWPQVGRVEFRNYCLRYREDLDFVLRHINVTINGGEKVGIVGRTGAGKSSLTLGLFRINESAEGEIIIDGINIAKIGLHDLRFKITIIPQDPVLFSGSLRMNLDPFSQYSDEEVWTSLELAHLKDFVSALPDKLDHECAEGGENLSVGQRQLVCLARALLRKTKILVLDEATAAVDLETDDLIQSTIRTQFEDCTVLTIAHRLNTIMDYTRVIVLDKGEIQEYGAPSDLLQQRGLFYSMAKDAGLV
T3 sequence (P08183 whole entry): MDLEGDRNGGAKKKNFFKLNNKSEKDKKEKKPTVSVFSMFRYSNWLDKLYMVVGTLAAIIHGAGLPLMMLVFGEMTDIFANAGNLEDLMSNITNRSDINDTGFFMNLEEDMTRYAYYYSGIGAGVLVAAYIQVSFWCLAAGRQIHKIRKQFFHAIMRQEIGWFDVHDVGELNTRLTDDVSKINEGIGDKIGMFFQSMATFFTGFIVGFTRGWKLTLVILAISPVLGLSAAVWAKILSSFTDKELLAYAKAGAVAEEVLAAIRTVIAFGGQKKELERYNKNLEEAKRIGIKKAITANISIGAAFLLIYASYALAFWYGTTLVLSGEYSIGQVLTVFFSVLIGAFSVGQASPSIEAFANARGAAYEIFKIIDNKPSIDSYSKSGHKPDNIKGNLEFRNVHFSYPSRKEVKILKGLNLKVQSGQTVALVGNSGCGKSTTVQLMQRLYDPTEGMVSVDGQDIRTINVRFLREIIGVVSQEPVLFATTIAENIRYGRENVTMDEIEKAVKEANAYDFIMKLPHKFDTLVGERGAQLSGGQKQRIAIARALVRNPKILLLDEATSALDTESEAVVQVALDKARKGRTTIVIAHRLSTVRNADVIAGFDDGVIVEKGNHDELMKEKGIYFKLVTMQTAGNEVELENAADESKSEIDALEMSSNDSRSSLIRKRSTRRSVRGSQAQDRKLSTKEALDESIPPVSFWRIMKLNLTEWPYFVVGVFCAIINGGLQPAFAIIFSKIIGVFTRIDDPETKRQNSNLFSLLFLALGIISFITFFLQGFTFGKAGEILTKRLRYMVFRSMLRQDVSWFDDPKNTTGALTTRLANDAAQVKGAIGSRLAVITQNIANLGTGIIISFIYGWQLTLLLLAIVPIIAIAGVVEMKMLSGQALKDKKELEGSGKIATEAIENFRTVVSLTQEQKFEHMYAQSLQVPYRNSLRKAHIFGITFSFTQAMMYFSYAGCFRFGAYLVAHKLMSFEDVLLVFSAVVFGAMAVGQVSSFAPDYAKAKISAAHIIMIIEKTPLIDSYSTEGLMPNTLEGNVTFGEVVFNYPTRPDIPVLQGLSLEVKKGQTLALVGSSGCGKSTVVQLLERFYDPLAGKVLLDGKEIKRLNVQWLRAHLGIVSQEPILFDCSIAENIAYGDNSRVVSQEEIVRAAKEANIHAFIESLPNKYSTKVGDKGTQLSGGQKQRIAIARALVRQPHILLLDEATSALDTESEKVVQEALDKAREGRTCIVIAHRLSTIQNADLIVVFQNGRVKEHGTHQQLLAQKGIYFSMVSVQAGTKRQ

SMILES | IC50 [1] | Emax at 2 h (ABCG2 [2]) | IC50 [3] | Emax at 2 h (ABCG2 [4]) | IC50 [5] | inhibition (INH) [6] | GI50 at 72 h [7] | GI50 at 72 h [8] | selectivity ratio (ABCG2 [9]) | selectivity ratio at 2 h (ABCG2 [10]) | inhibition (INH) [11] | Activity (MDCK-II [12]) | Activity (MDCK-II [13])
COc1ccc(Nc2cc(C)nc(-c3ccccc3)n2)cc1C(F)(F)F | 598 nM | 100% | 544 nM | 83% | 7300 nM | Not Active | 8400 nM | 10100 nM | 14 | 15 | Not Active | Toxic | Toxic
Cc1cc(Nc2ccc([N+](=O)[O-])cc2)nc(-c2ccccc2)n1 | 52.2 nM | 79% | 156 nM | 67% | 11200 nM | – | 17000 nM | 16700 nM | 327 | 111 | – | Non-Toxic | Non-Toxic
Cc1cc(Nc2ccc(F)c([N+](=O)[O-])c2)nc(-c2ccccc2)n1 | 1010 nM | 100% | 771 nM | 100% | – | – | – | – | – | – | – | Non-Toxic | Non-Toxic
Cc1cc(Nc2ccc(CC#N)cc2)nc(-c2ccccc2)n1 | 2500 nM | 100% | 3620 nM | 100% | 16000 nM | – | – | – | – | – | – | Non-Toxic | Non-Toxic
COc1cccc(Nc2cc(C)nc(-c3ccccc3)n2)c1 | 271 nM | 96% | 503 nM | 100% | 13400 nM | – | – | – | – | – | – | Non-Toxic | Non-Toxic
Cc1cc(Nc2cccc([N+](=O)[O-])c2)nc(-c2ccccc2)n1 | 130 nM | 80% | 146 nM | 68% | – | – | – | – | – | – | – | Non-Toxic | Non-Toxic
Cc1cc(Nc2ccc(C#N)c(C#N)c2)nc(-c2ccccc2)n1 | 188 nM | 117% | 548 nM | 100% | – | – | – | – | – | – | – | Non-Toxic | Non-Toxic
C[S+](C)[O-] [DIMETHYL SULFOXIDE] | – | – | – | – | – | – | 137000 nM | 123000 nM | – | – | – | – | –
Cc1cc(Nc2ccc(C#N)c(C(F)(F)F)c2)nc(-c2ccccc2)n1 | 69.3 nM | 114% | 385 nM | 92% | – | – | 9570 nM | 9890 nM | 139 | 25 | – | Toxic | Toxic
Cc1cc(Nc2cccc(CO)c2)nc(-c2ccccc2)n1 | 4220 nM | 100% | 2520 nM | 100% | – | – | – | – | – | – | – | Non-Toxic | Non-Toxic
Cc1cc(Nc2ccc3c(c2)C(=O)NC3=O)nc(-c2ccccc2)n1 | 253 nM | 105% | 416 nM | 101% | 17700 nM | – | – | – | – | – | – | Non-Toxic | Non-Toxic

Second part, led by results:

IC50 [1] | Emax at 2 h (ABCG2 [2]) | IC50 [3] | Emax at 2 h (ABCG2 [4]) | IC50 [5] | SMILES | inhibition (INH) [6] | GI50 at 72 h [7] | GI50 at 72 h [8] | selectivity ratio (ABCG2 [9]) | selectivity ratio at 2 h (ABCG2 [10]) | inhibition (INH) [11] | Activity (MDCK-II [12]) | Activity (MDCK-II [13])
808 nM | 100% | 1630 nM | 100% | 13100 nM | Cc1cc(Nc2ccc3c(c2)OCCO3)nc(-c2ccccc2)n1 | – | – | – | – | – | – | Non-Toxic | Non-Toxic
861 nM | 100% | 1310 nM | 100% | 8990 nM | COc1ccc(Nc2cc(C)nc(-c3ccccc3)n2)cc1F | – | – | – | – | – | – | Non-Toxic | Non-Toxic
280 nM | 100% | 328 nM | 53% | 5030 nM | COc1cc(Nc2cc(C)nc(-c3ccccc3)n2)ccc1Br | Not Active | – | – | – | – | Not Active | Non-Toxic | Non-Toxic
307 nM | 100% | 86.1 nM | 59% | – | Cc1cc(Nc2ccc(F)c(C#N)c2)nc(-c2ccccc2)n1 | – | 96700 nM | 102000 nM | 315 | 1120 | – | Non-Toxic | Non-Toxic
1110 nM | 100% | 776 nM | 100% | – | Cc1cc(Nc2cccc(F)c2)nc(-c2ccccc2)n1 | – | – | – | – | – | – | Non-Toxic | Non-Toxic
119 nM | 90% | 59.4 nM | 40% | – | Cc1cc(Nc2ccc(C#N)c(Br)c2)nc(-c2ccccc2)n1 | – | 145000 nM | 188000 nM | 1220 | 2440 | – | Non-Toxic | Non-Toxic
58.9 nM | 76% | 228 nM | 86% | – | Cc1cc(Nc2ccc([N+](=O)[O-])c(Cl)c2)nc(-c2ccccc2)n1 | – | – | – | – | – | – | Non-Toxic | Non-Toxic
892 nM | 100% | 386 nM | 83% | 7140 nM | Cc1cc(Nc2cccc(Br)c2)nc(-c2ccccc2)n1 | Not Active | – | – | – | – | Not Active | Non-Toxic | Non-Toxic
811 nM | 100% | 1000 nM | 100% | 5920 nM | Cc1cc(Nc2cccc(Cl)c2)nc(-c2ccccc2)n1 | Not Active | – | – | – | – | Not Active | Non-Toxic | Non-Toxic
253 nM | 74% | 516 nM | 59% | – | Cc1cc(Nc2cccc(O)c2)nc(-c2ccccc2)n1 | – | – | – | – | – | – | Non-Toxic | Non-Toxic
